Data from ChEMBL document CHEMBL1156273, “Membrane permeable cyclic peptidyl inhibitors against human Peptidylprolyl Isomerase Pin1” (J Med Chem, 2010).
Active and inactive are the calls of the source. The calls are words filed in the database; no cut-off is given here. Square brackets hold non-standard residues; d marks the D form. Peptide text beside a SMILES is read from it. dalloThr(PO3H2) = C[C@@H](OP(=O)(O)O)[C@@H](N)C(=O)O; d(pT) = C[C@H](OP(=O)(O)O)[C@@H](N)C(=O)O; 2Nal = N[C@@H](Cc1ccc2ccccc2c1)C(=O)O; Pip = O=C(O)[C@@H]1CCCCN1

Assays:
HeLa [1] = assay: Cellular uptake in human HeLa cells assessed as nuclear localization at 1 uM after 48 hrs by fluorescence microscopy; format: ADME, cell-based
How it was run: (§1)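 HeLa cells in DME + 10% FBS, 1% pen/strep, 37 °C, 5% CO2, grown on cover glass. Given 0 or 1.0 μM FITC-labeled peptide (FITC on the Glu side chain via a Lys linker) for 48 h. Then PBS-washed, fixed in 3.7% paraformaldehyde, permeabilized with goat serum/Triton X-100, DAPI-stained, and imaged by fluorescence microscopy.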

HeLa [2] = assay: Cellular uptake in human HeLa cells assessed as cytoplasmic localization at 1 uM after 48 hrs by fluorescence microscopy; format: ADME, cell-based; how it was run: as §1
BT-474 = assay: Antiproliferative activity against human BT474 cells at […] after 6 days; format: functional
[3] = biological target: Peptidyl-prolyl cis-trans isomerase NIMA-interacting 1 (Homo sapiens) (UniProt Q13526); assay: Inhibition of Pin1 in human BT474 cells assessed as increase in SMRT level at 5 uM by Western blotting; format: cell-based; conditions: BT-474
How it was run: (§2)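 Cells given peptide for 48 h: HeLa in DME + 10% FBS, pen/strep; BT-474 in Hybri-Care DME + 10% FBS. Vehicle control DMSO. Lysed in RIPA with protease inhibitors, equal protein (Bradford) on 8% SDS-PAGE, nitrocellulose transfer, milk block. Probed with anti-SMRT, anti-PML and anti-β-actin (loading), HRP secondary, chemiluminescent detection.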

[4] = biological target: Peptidyl-prolyl cis-trans isomerase NIMA-interacting 1 (Homo sapiens) (UniProt Q13526); assay: Inhibition of Pin1 in human BT474 cells assessed as increase in PML level at 5 uM by Western blotting; format: cell-based; conditions: BT-474; how it was run: as §2

Peptidyl-prolyl cis-trans isomerase NIMA-interacting 1 (Homo sapiens), sequence (Q13526 whole entry): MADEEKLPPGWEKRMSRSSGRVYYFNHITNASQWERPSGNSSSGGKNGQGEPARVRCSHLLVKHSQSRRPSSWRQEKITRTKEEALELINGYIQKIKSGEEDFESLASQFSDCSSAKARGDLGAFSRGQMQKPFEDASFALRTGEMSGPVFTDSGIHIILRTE

Drug uptake (HeLa [1])	Drug uptake (HeLa [2])	Activity [3]	Activity [4]	SMILES	Activity (BT-474)
Active	Active			C[C@@H](OP(=O)(O)O)[C@H]1NC(=O)[C@@H](CCCNC(=N)N)NC(=O)[C@@H](CCCNC(=N)N)NC(=O)[C@H](CCC(N)=O)NC(=O)[C@H](CCCNC(=N)N)NC(=O)[C@H](Cc2ccc3ccccc3c2)NC(=O)[C@@H]2CCCCN2C1=O	
Active	Active			C[C@H](O)[C@H]1NC(=O)[C@@H](CCCNC(=N)N)NC(=O)[C@@H](CCCNC(=N)N)NC(=O)[C@H](CCC(N)=O)NC(=O)[C@H](CCCNC(=N)N)NC(=O)[C@H](Cc2ccc3ccccc3c2)NC(=O)[C@@H]2CCCCN2C1=O	
				C[C@H]1NC(=O)[C@H](CCC(N)=O)NC(=O)[C@H](CCCN)NC(=O)[C@H](Cc2ccc3ccccc3c2)NC(=O)[C@@H]2CCCCN2C(=O)[C@@H]([C@@H](C)OP(=O)(O)O)NC(=O)CNC1=O	inactive
Active	Active			C[C@H](O)[C@H]1NC(=O)[C@H](CCCNC(=N)N)NC(=O)[C@H](CCCNC(=N)N)NC(=O)[C@H](CCCNC(=N)N)NC(=O)[C@H](CCC(N)=O)NC(=O)[C@H](CCCNC(=N)N)NC(=O)[C@H](CCCNC(=N)N)NC(=O)[C@H](Cc2ccc3ccccc3c2)NC(=O)[C@@H]2CCCCN2C1=O (cyclo([2Nal]RRQRRR[dT][Pip]))	
Active	Active	Active	Active	C[C@@H](OP(=O)(O)O)[C@H]1NC(=O)[C@H](CCCNC(=N)N)NC(=O)[C@H](CCCNC(=N)N)NC(=O)[C@H](CCCNC(=N)N)NC(=O)[C@H](CCC(N)=O)NC(=O)[C@H](CCCNC(=N)N)NC(=O)[C@H](CCCNC(=N)N)NC(=O)[C@H](Cc2ccc3ccccc3c2)NC(=O)[C@@H]2CCCCN2C1=O (cyclo([2Nal]RRQRRR[dalloThr(PO3H2)][Pip]))	
Active	Active			C[C@H](OP(=O)(O)O)[C@H]1NC(=O)[C@@H](CCCNC(=N)N)NC(=O)[C@@H](CCCNC(=N)N)NC(=O)[C@H](CCC(N)=O)NC(=O)[C@@H](CCCNC(=N)N)NC(=O)[C@@H](CCCNC(=N)N)NC(=O)[C@@H](CCCNC(=N)N)NC(=O)[C@H](CCCNC(=N)N)NC(=O)[C@H](Cc2ccc3ccccc3c2)NC(=O)[C@@H]2CCCCN2C1=O (cyclo([dR][dR][d(pT)][Pip][2Nal]R[dR][dR][dR]Q))	
Active	Active			C[C@H](O)[C@H]1NC(=O)[C@@H](CCCNC(=N)N)NC(=O)[C@@H](CCCNC(=N)N)NC(=O)[C@H](CCC(N)=O)NC(=O)[C@@H](CCCNC(=N)N)NC(=O)[C@@H](CCCNC(=N)N)NC(=O)[C@@H](CCCNC(=N)N)NC(=O)[C@H](CCCNC(=N)N)NC(=O)[C@H](Cc2ccc3ccccc3c2)NC(=O)[C@@H]2CCCCN2C1=O (cyclo([dR][dR][dT][Pip][2Nal]R[dR][dR][dR]Q))	
				CC1NC(=O)[C@H](CCC(N)=O)NC(=O)[C@H](Cc2ccc(O)cc2)NC(=O)[C@H](Cc2ccc3ccccc3c2)NC(=O)[C@@H]2CCCCN2C(=O)[C@@H]([C@@H](C)OP(=O)(O)O)NC(=O)CN(C)C1=O (stereo in doubt)	inactive
